Measured values pooled from the literature.
Target: Aurora kinase C (AURKC, Homo sapiens, UniProt Q9UQB9)
Residues used in one study (Q9UQB9 1-309): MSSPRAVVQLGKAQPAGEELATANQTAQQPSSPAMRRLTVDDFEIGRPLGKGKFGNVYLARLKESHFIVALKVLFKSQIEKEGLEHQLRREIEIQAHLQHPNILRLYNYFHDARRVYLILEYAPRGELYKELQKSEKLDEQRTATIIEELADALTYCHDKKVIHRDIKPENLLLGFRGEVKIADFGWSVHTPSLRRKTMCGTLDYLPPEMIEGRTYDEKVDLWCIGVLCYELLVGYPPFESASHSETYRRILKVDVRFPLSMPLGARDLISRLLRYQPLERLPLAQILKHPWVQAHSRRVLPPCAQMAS

| SMILES | read-out | technique | concentration | remaining binding [%] |
| --- | --- | --- | --- | --- |
| CC(=O)Nc1c(C(C)=O)c(=O)n(C)c2nc(-c3ccc(Cl)cc3Cl)c(-c3ccc(Cl)cc3)cc12 | cell-free assay | competition with immobilised ligand | 1 µM | 100 |
| Cc1cnc(Nc2ccc(C(=O)N3CCC(N4CCCC4)CC3)cc2)nc1-c1cc2ccccc2s1 | binding | competition with immobilised ligand | 1 µM | 4.3 |
| F[C@@H]1CCN(c2nccc(-c3cnn4ncccc34)n2)C1 | binding |  | 1 µM | 100 |
| CNC(=O)[C@@H]1CC[C@@H](n2c(-c3ccc4cnccc4c3)nc3ccc(C(=O)NCc4cccc(C(N)=O)c4)cc32)C1 | binding | competition with immobilised ligand | 1 µM | 100 |
| CCN1CCN(Cc2ccc(C(=O)Nc3ccc(C)c(Oc4ccc5c(c4)CC(=O)N5)c3)cc2C(F)(F)F)CC1 | binding | competition with immobilised ligand | 1 µM | 91 |
| O=C(NC[C@@H]1[C@H]2CN(C(=O)OCc3cc(C(F)(F)F)cc(C(F)(F)F)c3)C[C@@H]12)c1ccc2[nH]nnc2c1 | cell-free assay | competition with immobilised ligand | 1 µM | 91 |
| COc1cnc(Nc2cccc(S(N)(=O)=O)c2)nc1N1CCN(c2ccccc2)CC1 | binding | competition with immobilised ligand | 1 µM | 84 |
| O=C(NCC1CCOCC1)c1n[nH]cc1NC(=O)c1c(F)cccc1F | binding | competition with immobilised ligand | 1 µM | 79 |
| COc1cccc(CNC(=O)c2nc3scc(COCc4ccc(C(=O)O)cc4)c3c(=O)[nH]2)c1 | cell-free assay | competition with immobilised ligand | 1 µM | 67.3 |
| O=C(c1ccc(Nc2nccc(-c3cc4ccccc4s3)n2)cc1)N1CCC(N2CCCC2)CC1 | binding | competition with immobilised ligand | 1 µM | 30 |
| CN(CCCC(F)(F)F)c1nccc(-c2cnn3ncccc23)n1 | binding |  | 1 µM | 100 |
| O=C(Nc1cccnn1)N1CCC(=Cc2cccc(Oc3ccc(C(F)(F)F)cn3)c2)CC1 | cell-free assay | competition with immobilised ligand | 1 µM | 100 |
| N[C@H]1CCN(c2nccc(-c3cnn4ncccc34)n2)C1 | binding |  | 1 µM | 97 |
| O=C(c1ccc(Nc2ncc(Cl)c(-c3ccc(Cl)s3)n2)cc1)N1CCC(N2CCCC2)CC1 | binding | competition with immobilised ligand | 1 µM | 2.8 |
| CC1CCCN1c1nccc(-c2cnn3ncccc23)n1 (stereo not shown) | binding |  | 1 µM | 89 |
| CO[C@@H](C)c1c(Nc2ccc([C@H](N(C)C(=O)C3CCS(=O)(=O)CC3)C(F)(F)F)cc2)cnc2cc(Cl)nn12 | cell-free assay | competition with immobilised ligand | 1 µM | 77 |
| C[C@H]1CCN(c2nccc(-c3cnn4ncccc34)n2)C1 | binding |  | 1 µM | 95 |
| c1cncc(-c2cccc(Nc3nccc(NC4CCCCC4)n3)c2)c1 | binding | competition with immobilised ligand | 10 µM | 5.5 |
| CN(c1nccc(-c2cnn3ncccc23)n1)C1CC1 | binding |  | 1 µM | 100 |
| FC(F)(F)Oc1cccc(-c2cnc3ccc(-c4ccncc4)nn23)c1 | cell-free assay | competition with immobilised ligand | 5 µM | 78 |
| CN(C)c1nccc(-c2cnc3ncccn23)n1 | binding |  | 1 µM | 100 |
| COc1ccc2c(c1)O[C@H](c1ccc(OC)c(OC)c1)C[C@@H]2NC(=O)C1(c2ccc3c(c2)OC(F)(F)O3)CC1 | cell-free assay | competition with immobilised ligand | 1 µM | 100 |
